Data on six compounds can be found in ChEMBL document CHEMBL4371003, “Discovery of Novel Dual Mechanism of Action Src Signaling and Tubulin Polymerization Inhibitors (KX2-391 and KX2-361)” (J Med Chem, 2018).

Some results are limits rather than exact numbers.

A short description of data set [1]: Half life in rat. The note with it: in vivo. It counts as ADME.
The test system of data set [2] is SW-620. In words: Antiproliferative activity against human SW620 cells. The format is functional.
In data set [3] the target is Bcr/Abl fusion protein (Homo sapiens, UniProt P00519). Briefly: Inhibition of BCR/ABL (unknown origin). The format is protein assay.
Chain of Bcr/Abl fusion protein (P00519 whole entry, the tested form may be a part): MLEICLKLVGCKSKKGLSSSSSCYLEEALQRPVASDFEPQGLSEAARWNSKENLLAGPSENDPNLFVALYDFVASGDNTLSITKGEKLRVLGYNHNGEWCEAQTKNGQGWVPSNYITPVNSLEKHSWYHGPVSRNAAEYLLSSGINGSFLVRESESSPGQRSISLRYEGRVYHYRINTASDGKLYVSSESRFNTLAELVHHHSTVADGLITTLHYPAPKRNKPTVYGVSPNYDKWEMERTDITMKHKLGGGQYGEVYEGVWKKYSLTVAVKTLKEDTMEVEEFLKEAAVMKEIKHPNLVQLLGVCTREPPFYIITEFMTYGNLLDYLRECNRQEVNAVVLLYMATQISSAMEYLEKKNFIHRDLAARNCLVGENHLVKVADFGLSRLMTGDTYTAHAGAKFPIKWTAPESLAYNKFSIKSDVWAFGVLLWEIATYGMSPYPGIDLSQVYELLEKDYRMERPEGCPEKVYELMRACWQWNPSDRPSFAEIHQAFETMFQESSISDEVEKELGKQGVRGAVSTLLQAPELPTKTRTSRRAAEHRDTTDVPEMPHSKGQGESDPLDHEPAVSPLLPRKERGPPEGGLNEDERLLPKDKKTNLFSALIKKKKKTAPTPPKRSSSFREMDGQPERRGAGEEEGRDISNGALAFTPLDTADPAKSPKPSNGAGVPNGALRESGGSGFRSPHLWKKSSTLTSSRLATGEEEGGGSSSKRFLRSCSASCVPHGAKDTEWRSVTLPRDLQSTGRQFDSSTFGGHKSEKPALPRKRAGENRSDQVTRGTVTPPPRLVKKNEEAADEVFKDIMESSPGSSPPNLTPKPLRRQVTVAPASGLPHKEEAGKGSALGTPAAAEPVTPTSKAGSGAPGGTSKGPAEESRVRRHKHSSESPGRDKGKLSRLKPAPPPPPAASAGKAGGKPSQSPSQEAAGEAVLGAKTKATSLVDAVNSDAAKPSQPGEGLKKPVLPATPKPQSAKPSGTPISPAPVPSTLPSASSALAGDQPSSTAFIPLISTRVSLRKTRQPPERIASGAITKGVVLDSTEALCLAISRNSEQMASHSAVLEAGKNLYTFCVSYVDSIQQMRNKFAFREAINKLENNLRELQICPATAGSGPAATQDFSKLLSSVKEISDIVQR
Chain of Bcr/Abl fusion protein (P11274 whole entry, further chain, the tested form may be a part): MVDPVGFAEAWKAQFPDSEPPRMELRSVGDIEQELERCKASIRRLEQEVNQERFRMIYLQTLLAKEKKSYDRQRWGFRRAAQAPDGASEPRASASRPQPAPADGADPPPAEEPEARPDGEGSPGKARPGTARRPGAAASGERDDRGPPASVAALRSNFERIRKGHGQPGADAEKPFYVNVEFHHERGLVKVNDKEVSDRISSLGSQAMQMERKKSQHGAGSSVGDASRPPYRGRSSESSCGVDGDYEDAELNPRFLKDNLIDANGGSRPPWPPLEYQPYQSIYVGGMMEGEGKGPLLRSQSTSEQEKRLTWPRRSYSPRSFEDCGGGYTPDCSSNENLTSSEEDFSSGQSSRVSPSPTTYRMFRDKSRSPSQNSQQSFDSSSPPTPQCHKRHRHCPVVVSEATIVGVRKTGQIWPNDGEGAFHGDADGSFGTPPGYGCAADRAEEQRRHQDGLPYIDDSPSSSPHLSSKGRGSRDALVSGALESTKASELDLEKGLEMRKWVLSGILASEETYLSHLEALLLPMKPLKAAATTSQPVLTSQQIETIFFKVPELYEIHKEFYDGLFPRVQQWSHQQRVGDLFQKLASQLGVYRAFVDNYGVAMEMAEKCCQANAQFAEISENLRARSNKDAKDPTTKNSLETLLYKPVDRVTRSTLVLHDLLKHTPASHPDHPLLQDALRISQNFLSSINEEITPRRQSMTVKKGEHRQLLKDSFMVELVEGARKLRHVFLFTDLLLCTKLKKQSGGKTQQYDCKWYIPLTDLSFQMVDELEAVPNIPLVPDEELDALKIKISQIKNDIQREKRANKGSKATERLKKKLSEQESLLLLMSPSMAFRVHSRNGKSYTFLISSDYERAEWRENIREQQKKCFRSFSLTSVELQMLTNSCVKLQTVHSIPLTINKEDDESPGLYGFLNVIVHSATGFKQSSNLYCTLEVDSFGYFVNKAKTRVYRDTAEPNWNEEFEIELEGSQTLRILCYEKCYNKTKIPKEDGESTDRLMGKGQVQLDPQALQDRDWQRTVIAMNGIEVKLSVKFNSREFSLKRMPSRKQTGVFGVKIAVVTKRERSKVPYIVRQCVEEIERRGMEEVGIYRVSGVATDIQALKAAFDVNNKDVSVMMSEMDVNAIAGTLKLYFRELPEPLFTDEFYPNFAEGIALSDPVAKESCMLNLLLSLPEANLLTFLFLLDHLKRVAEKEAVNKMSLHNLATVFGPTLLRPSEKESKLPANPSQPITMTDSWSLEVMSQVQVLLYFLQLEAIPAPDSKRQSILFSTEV
Data set [4] is described as follows: Cmax in solid tumor patient at 40 mg, po during phase 1 clinical trial. The format is ADME, organism-based. Details: dose 40 mg, route oral. To be noted: human, in vivo. The method, boiled down: (§1)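 Phase 1 trial in late-stage solid tumor patients: continuous twice-daily oral dosing, first in 4-week cycles of 3 weeks on and 1 week off, later without the off week. Plasma PK (Cmax, Tmax, half-life, Vz/F) recorded at each dose level; Cmax given in ng/ml and nM.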

Data set [5] is described as follows: Oral bioavailability in mouse. The format is ADME, organism-based. The note with it: in vivo.
Data set [6] in a line: Antiproliferative activity against human PC3MLN4 cells. It counts as functional.
Data set [7] is described as follows: Cmax in CRPC patient at 40 mg, po BID during phase 2 trial by LC-MS analysis. It counts as ADME, organism-based. Details: dose 40 mg, route oral. To be noted: human, in vivo.
Data set [8] concerns the target BCR/ABL1 (Mus musculus) (UniProt P00520+Q6PAJ1). To be noted: Homo sapiens.
Data set [9] is described as follows: Half life in dog. The format is ADME, Canis lupus familiaris. To be noted: in vivo.
For data set [10], the system named is Bcr/Abl fusion protein (Homo sapiens), P00519+P11274 [T315I]. The note with it: Mus musculus.
In data set [11] the test system is Huh-7. In words: Antiproliferative activity against human HuH7 cells. The format is functional.
Data set [12] can be described thus: Half life in AML patient at 120 mg, po qd. The format is ADME, organism-based. To be noted: human, in vivo.
Data set [13] relates to RPMI-8226. In words: Antiproliferative activity against human RPMI8226 cells. The format is functional.
Data set [14] can be described thus: Drug uptake in mouse brain at 10 mg/kg, po relative to peripheral drug level. The format is ADME, organism-based. Put shortly:
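Mice dosed orally at 10 mg/kg; brain and plasma exposure measured as AUC and expressed as brain-to-plasma AUC ratio.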

The species entered for data set [15] is Homo sapiens. In words: Inhibition of SRC 527F mutant (unknown origin) expressed in mouse SYF cells assessed as inhibition of cell growth in presence of 2% FCS. The format is cell-based.
Data set [16] in a line: Cmax in solid tumor patient at 80 mg, po BID during phase 1 clinical trial. It counts as ADME, organism-based. Details: dose 80 mg, route oral. The note with it: human, in vivo. Put shortly: as §1
Data set [17] deals with Bcr/Abl fusion protein (Homo sapiens), P00519+P11274 [E255K].
Data set [18] can be described thus: Half life in solid tumor patient at 40 mg, po during phase 1 clinical trial. It counts as ADME, organism-based. To be noted: human, in vivo.
Data set [19] concerns NCI-H226. In words: Antiproliferative activity against human NCI-H226 cells. The format is functional.
The nature of data set [20]: Antiproliferative activity against human PC3MM2 cells. The format is functional.
The nature of data set [21]: Ratio of AUC in tumor to plasma of mouse xenografted with human HT-29 cells at 5 mg/kg, po. The format is ADME, organism-based. To be noted: tumor and plasma, read-out: Ratio AUC. Background: A xenograft is tissue or cells of one species grown in another, often human tumour cells in immunodeficient mice.
Data set [22] addresses Tyrosine-protein kinase Lyn (Homo sapiens, UniProt P07948). Briefly: Inhibition of LYN (unknown origin).
The nature of data set [23]: Half life in po dosed mouse. To be noted: in vivo. It counts as ADME, organism-based.
For data set [24], the system named is A549. Briefly: Antiproliferative activity against human A549 cells. The format is functional.
Data set [25] concerns HT-29. Briefly: Antiproliferative activity against human HT-29 cells in presence of 0.5% FCS. The format is functional, cell-based.
The nature of data set [26]: Apparent volume of distribution in solid tumor patient at 40 mg, po during phase 1 clinical trial. It counts as ADME, organism-based. The note with it: human, in vivo, read-out: Vz/F. Put shortly:
as §1

The nature of data set [27]: Drug absorption in po dosed dog. To be noted: in vivo, read-out: Drug absorption. It counts as ADME, organism-based, Canis lupus familiaris.
Data set [28] is described as follows: Tmax in solid tumor patient at 40 mg, po during phase 1 clinical trial. The format is ADME, organism-based. The note with it: human, in vivo.
Data set [29] has as its system HCT-116. Briefly: Antiproliferative activity against human HCT116 cells. The format is functional.
Data set [30] concerns NCI/ADR-RES. In words: Antiproliferative activity against human NCI/ADR-RES cells. The format is functional.
Data set [31] has as its system MOLT-4. In words: Antiproliferative activity against human MOLT4 cells. It counts as functional.
The subject of data set [32] is Jurkat. Briefly: Antiproliferative activity against human Jurkat cells. It counts as functional.
Data set [33] relates to K562. Briefly: Antiproliferative activity against human K562 cells. It counts as functional.
Data set [34] relates to MES-SA/Dx5. In words: Antiproliferative activity against human MES-SA/Dx5 cells. It counts as functional.
Data set [35] relates to NCI-H460. In words: Antiproliferative activity against human H460 cells. It counts as functional.
In data set [36] the test system is KG-1. In words: Antiproliferative activity against human KG1 cells. It counts as functional.
For data set [37], the system named is HT-29. Briefly: Antiproliferative activity against human HT-29 cells in presence of 1.5% FCS by BrdU incorporation assay. The format is functional, cell-based.
The test system of data set [38] is K-562R. In words: Antiproliferative activity against human K562R cells. The format is functional.
Data set [39] in a line: Drug absorption in po dosed rat. The format is ADME, organism-based. The note with it: in vivo, read-out: Drug absorption.
Data set [40] addresses T1, Proto-oncogene tyrosine-protein kinase Src (Homo sapiens, UniProt P12931). In words: Inhibition of Src (unknown origin).
Data set [41] deals with HT-29. Briefly: Antiproliferative activity against human HT-29 cells. It counts as functional.
A short description of data set [42]: Ratio of AUC in brain to plasma of mouse at 10 mg/kg, po. The format is ADME, organism-based. To be noted: brain and plasma, read-out: Ratio AUC.
Data set [43] concerns 769-P. Briefly: Antiproliferative activity against human 769-P cells. It counts as functional.
In data set [44] the test system is L3.6pl. In words: Antiproliferative activity against human L3.6PL cells. The format is functional.
The test system of data set [45] is MDA-MB-231. Briefly: Antiproliferative activity against human MDA-MB-231 cells. The format is functional.
In data set [46] the test system is RL. In words: Antiproliferative activity against human RL cells. It counts as functional.
Data set [47] is filed under the species Homo sapiens. In words: Inhibition of SRC 527F mutant (unknown origin) expressed in mouse SYF cells assessed as inhibition of cell growth in presence of 10% FCS. The format is cell-based.
Data set [48] has as its system CCRF-HSB-2. In words: Antiproliferative activity against human CCRF-HSB2 cells. It counts as functional.
A short description of data set [49]: Cmax in solid tumor patient at 50 mg, po BID measured during first monthly cycle during phase 1 clinical trial. It counts as ADME, organism-based. The note with it: human, in vivo. Details: dose 50 mg, route oral. Put shortly:
as §1

Data set [50] can be described thus: Cmax in AML patient at 120 mg, po qd. It counts as ADME, organism-based. Details: dose 120 mg, route oral. The note with it: human, in vivo. The method, boiled down:
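Phase 1b study in elderly advanced AML patients with repeated once-daily oral dosing; plasma and bone-marrow drug concentrations measured.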

Data set [51] has as its system SK-OV-3. In words: Antiproliferative activity against human SKOV3 cells. The format is functional.
Data set [52] addresses T1, Proto-oncogene tyrosine-protein kinase Src. In words: Inhibition of human c-SRC expressed in mouse NIH/3T3 cells assessed as reduction in cell growth. The format is cell-based.
Data set [53] relates to A549. In words: Antitumor activity against human A549 cells. It counts as functional, cell-based.
Data set [54] relates to NCI-H460. In words: Antitumor activity against human NCI-H460 cells. The format is functional, cell-based.
In data set [55] the test system is KM12. In words: Antitumor activity against human KM12 cells. The format is functional, cell-based.
A short description of data set [56]: Inhibition of human c-SRC expressed in mouse NIH/3T3 cells assessed as reduction in BrdU incorporation after 24 hrs by ELISA. For orientation: Dividing cells build labelled thymidine or BrdU into new DNA.
The target in data set [57] is T1, Proto-oncogene tyrosine-protein kinase Src. Briefly: Inhibition of human recombinant pp60c-src expressed in baculovirus infected Sf9 insect cells using poly(Glu,Tyr) 4:1 as substrate after 15 mins.

T1 sequence (P12931 2-536 limits assumed): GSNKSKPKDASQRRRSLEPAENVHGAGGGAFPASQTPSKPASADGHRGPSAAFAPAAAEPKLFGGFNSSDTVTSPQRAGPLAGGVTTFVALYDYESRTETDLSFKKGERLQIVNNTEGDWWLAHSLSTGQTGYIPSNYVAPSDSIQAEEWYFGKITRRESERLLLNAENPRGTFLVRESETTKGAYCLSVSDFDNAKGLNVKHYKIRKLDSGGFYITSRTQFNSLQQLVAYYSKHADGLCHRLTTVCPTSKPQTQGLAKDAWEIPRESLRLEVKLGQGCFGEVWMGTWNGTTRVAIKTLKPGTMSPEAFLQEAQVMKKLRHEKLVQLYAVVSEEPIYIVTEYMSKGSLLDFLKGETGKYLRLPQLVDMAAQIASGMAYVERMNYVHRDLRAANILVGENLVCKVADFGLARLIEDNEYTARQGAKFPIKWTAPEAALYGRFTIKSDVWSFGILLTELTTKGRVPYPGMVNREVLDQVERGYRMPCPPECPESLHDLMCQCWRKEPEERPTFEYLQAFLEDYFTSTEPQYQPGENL
Chain of Tyrosine-protein kinase Lyn (P07948 whole entry): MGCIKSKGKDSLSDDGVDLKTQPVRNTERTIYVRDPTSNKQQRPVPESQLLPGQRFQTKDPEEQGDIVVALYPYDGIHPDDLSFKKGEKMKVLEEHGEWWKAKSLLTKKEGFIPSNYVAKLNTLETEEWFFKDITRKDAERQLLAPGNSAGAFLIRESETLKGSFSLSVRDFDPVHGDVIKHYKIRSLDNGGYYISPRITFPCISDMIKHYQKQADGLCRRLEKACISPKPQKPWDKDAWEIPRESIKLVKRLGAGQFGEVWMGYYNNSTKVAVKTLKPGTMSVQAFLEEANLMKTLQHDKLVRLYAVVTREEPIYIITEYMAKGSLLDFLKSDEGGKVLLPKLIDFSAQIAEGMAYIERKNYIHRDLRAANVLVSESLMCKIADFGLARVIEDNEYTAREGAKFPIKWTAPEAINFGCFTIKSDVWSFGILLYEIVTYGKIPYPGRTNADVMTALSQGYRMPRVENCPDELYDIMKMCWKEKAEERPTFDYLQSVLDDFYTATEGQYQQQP

The term half-life denotes the time in which the quantity being followed falls by half. The low end stands for fast loss, the high end for slow loss. The term GI50 denotes the concentration giving 50% growth inhibition. Usually IC50 stands for the concentration needed to halve the response being measured. What is called Cmax is the highest concentration seen after dosing. For orientation: bioavailability means the share of a dose that reaches the circulation, judged against a reference dose that is usually intravenous. Broadly, the Tmax is the time from dosing to the highest level. In the case of `O=C(Cc1ccc(-c2ccc(OCCN3CCOCC3)cc2)cn1)NCc1ccccc1` [TIRBANIBULIN], the half-life in data set [1] was 2 h; in data set [9] it was 8 h; in [12], 2.2 h; in data set [18] it was 4 h; in data set [23], 1 h. For the same compound, the GI90 in [2] came out at 903 nM; in [19], 490 nM; in [29] it was 195 nM; in data set [35], 162 nM. Moreover, the GI50 came out at 109 nM in [2] (Homo sapiens, SW-620); 40 nM in data set [6]; 85 nM in [8]; 35 nM in [10]; 9 nM in data set [11]; 40 nM in [13]. Further, the 50% growth inhibitory concentration (GI50) in [15] amounted to 23 nM; in [17], 80 nM; in data set [19] (Homo sapiens, NCI-H226), 98 nM; in data set [20], 9 nM; in data set [24], 9 nM; in data set [29] (Homo sapiens, HCT-116) it was 31 nM. Also, the 50% growth inhibitory concentration (GI50) in [30] was determined as 56 nM; in data set [31] it was 13 nM; in data set [32], 10 nM; in data set [33], 13 nM; in [34], 34 nM; in [35] (Homo sapiens, NCI-H460), 51 nM. The GI50 in data set [36] was 16 nM; in data set [38], 0.64 nM; in data set [41], 25 nM; in data set [43], 45 nM; in data set [44], 25 nM; in [45] it was 20 nM. Further, the GI50 in data set [46] stood at 19 nM; in data set [47], 123 nM; in [48] it was 12 nM; in data set [51] it was 10 nM; in data set [52], 20 nM. For the same compound, the half-maximal inhibitory concentration (IC50) in data set [3] is 100 to 200 nM; in [22], 100 to 200 nM; in [25] it was 5 nM; in [37], 23 nM; in data set [40], 46000 nM. The Cmax is 80 ng/mL in data set [4]; 61 ng/mL in data set [7]; 273 ng/mL in [16]; 231 ng/mL in [49]; 218 ng/mL in [50]. In data set [5], this compound registered a bioavailability of 49%. The Drug uptake in data set [14] was determined as 42%. Moreover, the Kp in data set [21] worked out at 1.52; in [42], 0.42. Further, the Vd/F in [26] turned out to be 681 L. Besides, the Fa in data set [27] and in data set [39] was 50 to 90% in each case. In addition, in [28], the Tmax came out at 1 h.

For the compound `O=C(NCc1cccc(O)c1)c1cc2cc(O)ccc2[nH]1`, the IC50 in data set [53] came out at 41000 nM; in data set [54], 59000 nM; in data set [55], 4200 nM.

Take `O=C(NCc1cccc(F)c1)c1cc2cc(F)ccc2[nH]1`: in [54], it took 15000 nM to reach half-maximal inhibition (IC50).

In the case of `COc1cc2c(Nc3c(Cl)ccc4c3OCO4)ncnc2cc1OCCCN1CCCCC1`, the half-inhibitory concentration (IC50) in data set [56] is 110 nM; in data set [57], less than 4 nM. Further, the concentration for 50% growth inhibition (GI50) in [52] came to 87 nM.

Take `C#CCCCN(CCOc1ccc(-c2ccc(CC(=O)NCc3ccccc3)nc2)cc1)C(=O)c1ccc(C(=O)c2ccccc2)cc1`: the concentration for 50% growth inhibition (GI50) in data set [6] came out at 45 nM; in data set [41], 28 nM.

For `CC(=O)O[C@H]1C(=O)[C@@]2(C)[C@H]([C@H](OC(=O)c3ccccc3)[C@]3(O)C[C@H](OC(=O)[C@H](O)[C@@H](NC(=O)c4ccccc4)c4ccccc4)C(C)=C1C3(C)C)[C@]1(OC(C)=O)CO[C@@H]1C[C@@H]2O` [PACLITAXEL], the figures for the GI50 in data set [30] and in data set [34] were 5940 nM and 1800 nM, respectively.
